Data as given in ChEMBL document CHEMBL1148636, “Novel analogues of degarelix incorporating hydroxy-, methoxy-, and pegylated-urea moieties at positions 3, 5, 6 and the N-terminus. Part III” (J Med Chem, 2006).
≈ marks a conversion by molar mass, not a printed value. Numbered stars: 1 amine (or outer) side, 2 acyl side, 3 side chain; on linkers, the order of the positions; unused ones are H or OH. Square brackets hold non-standard residues; d marks the D form. Side chains are listed from the residue outwards. Peptide text beside a SMILES is read from it. * marks the point of attachment. dPhe(4-NHCONH2) = NC(=O)Nc1ccc(C[C@@H](N)C(=O)O)cc1; Dihydroorotyl(S) = O=C1C[C@@H](C(=O)*)NC(=O)N1; dPhe(4-NH2) = Nc1ccc(C[C@@H](N)C(=O)O)cc1; dPhe(4-Cl) = N[C@H](Cc1ccc(Cl)cc1)C(=O)O; Phe(4-NH2) = Nc1ccc(C[C@H](N)C(=O)O)cc1; d2Nal = N[C@H](Cc1ccc2ccccc2c1)C(=O)O; Lys(iPr) = CC(C)NCCCC[C@H](N)C(=O)O; NHCH2CH2OCH2CH2OEt = CCOCCOCCN*; d3Pal = N[C@H](Cc1cccnc1)C(=O)O; Methoxycarbamoyl = CONC(=O)*; PEG3 = NCCOCCOCCOCCC(=O)O; CO = O=C([*:1])[*:2]; Butyryl = CCCC(=O)*

molecular target: T1, Gonadotropin-releasing hormone receptor (Homo sapiens, UniProt P30968); test: Antagonist activity at human GnRH receptor expressed in HEK293 cells as inhibition of GnRH-induced LH secretion by reporter gene assay; assay type: functional, cell-based
T1 sequence (P30968 whole entry): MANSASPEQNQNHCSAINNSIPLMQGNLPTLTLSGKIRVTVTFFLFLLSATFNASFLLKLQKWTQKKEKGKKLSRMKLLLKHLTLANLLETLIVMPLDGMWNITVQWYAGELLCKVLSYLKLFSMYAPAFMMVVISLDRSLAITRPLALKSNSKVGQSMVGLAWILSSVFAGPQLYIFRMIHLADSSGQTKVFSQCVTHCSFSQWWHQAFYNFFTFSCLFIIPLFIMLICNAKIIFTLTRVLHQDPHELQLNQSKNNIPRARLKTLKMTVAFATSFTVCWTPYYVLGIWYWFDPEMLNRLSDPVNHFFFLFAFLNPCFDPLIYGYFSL
How it was run: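 HEK293 cells stably expressing cloned human GnRH receptor plus luciferase reporter under LH alpha subunit promoter; plated 5 × 10^4 cells/well, overnight 37 °C. Compounds in 1% DMSO, 11 half-log concentrations in duplicate, 10 min preincubation, then GnRH 1 nM final, ≥5 h at 37 °C; luminescence read. Percent of control fitted to IC50; geometric mean of ≥2 independent experiments.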

| SMILES | IC50 [nM] |
| --- | --- |
| CCCC(=O)N[C@H](Cc1ccc2ccccc2c1)C(=O)N[C@H](Cc1ccc(Cl)cc1)C(=O)N[C@H](Cc1cccnc1)C(=O)N[C@@H](CO)C(=O)N[C@@H](Cc1ccc(NC(=O)[C@@H]2CC(=O)NC(=O)N2)cc1)C(=O)N[C@H](Cc1ccc(NC(=O)NOC)cc1)C(=O)N[C@@H](CC(C)C)C(=O)N[C@@H](CCCCNC(C)C)C(=O)N1CCC[C@H]1C(=O)N[C@H](C)C(N)=O | 2.13 |
| CCCC(=O)N[C@H](Cc1ccc2ccccc2c1)C(=O)N[C@H](Cc1ccc(Cl)cc1)C(=O)N[C@H](Cc1cccnc1)C(=O)N[C@@H](CO)C(=O)N[C@@H](Cc1ccc(NC(=O)NOC)cc1)C(=O)N[C@H](Cc1ccc(NC(N)=O)cc1)C(=O)N[C@@H](CC(C)C)C(=O)N[C@@H](CCCCNC(C)C)C(=O)N1CCC[C@H]1C(=O)N[C@H](C)C(N)=O | 1.46 |
| CCOCCOCCNC(=O)Nc1ccc(C[C@H](NC(=O)[C@H](CO)NC(=O)[C@@H](Cc2cccnc2)NC(=O)[C@@H](Cc2ccc(Cl)cc2)NC(=O)[C@@H](Cc2ccc3ccccc3c2)NC(C)=O)C(=O)N[C@H](Cc2ccc(NC(=O)NCCOCCOCC)cc2)C(=O)N[C@@H](CC(C)C)C(=O)N[C@@H](CCCCNC(C)C)C(=O)N2CCC[C@H]2C(=O)N[C@H](C)C(N)=O)cc1 | 2.04 |
| CONC(=O)NCC[C@@H](NC(=O)[C@@H](Cc1ccc(Cl)cc1)NC(=O)[C@@H](Cc1ccc2ccccc2c1)NC(C)=O)C(=O)N[C@@H](CO)C(=O)N[C@@H](Cc1ccc(NC(=O)NOC)cc1)C(=O)N[C@H](Cc1ccc(NC(=O)NOC)cc1)C(=O)N[C@@H](CC(C)C)C(=O)N[C@@H](CCCCNC(C)C)C(=O)N1CCC[C@H]1C(=O)N[C@H](C)C(N)=O | 1.49 |
| CCCCCCCC(=O)N[C@H](Cc1ccc2ccccc2c1)C(=O)N[C@H](Cc1ccc(Cl)cc1)C(=O)N[C@H](Cc1cccnc1)C(=O)N[C@@H](CO)C(=O)N[C@@H](Cc1ccc(NC(=O)[C@@H]2CC(=O)NC(=O)N2)cc1)C(=O)N[C@H](Cc1ccc(NC(=O)NOC)cc1)C(=O)N[C@@H](CC(C)C)C(=O)N[C@@H](CCCCNC(C)C)C(=O)N1CCC[C@H]1C(=O)N[C@H](C)C(N)=O | 9.47 |
| CCCC(=O)N[C@H](Cc1ccc2ccccc2c1)C(=O)N[C@H](Cc1ccc(Cl)cc1)C(=O)N[C@H](Cc1cccnc1)C(=O)N[C@@H](CO)C(=O)N[C@@H](Cc1ccc(NC(=O)NOC)cc1)C(=O)N[C@H](Cc1ccc(NC(=O)NOC)cc1)C(=O)N[C@@H](CC(C)C)C(=O)N[C@@H](CCCCNC(C)C)C(=O)N1CCC[C@H]1C(=O)N[C@H](C)C(N)=O (Butyryl-[d2Nal][dPhe(4-Cl)][d3Pal]S[Phe(4-NH2)](Methoxycarbamoyl)[dPhe(4-NH2)](Methoxycarbamoyl)L[Lys(iPr)]P[dA]-NH2) | 1.37 |
| CONC(=O)NC[C@@H](NC(=O)[C@@H](Cc1ccc(Cl)cc1)NC(=O)[C@@H](Cc1ccc2ccccc2c1)NC(C)=O)C(=O)N[C@@H](CO)C(=O)N[C@@H](Cc1ccc(NC(=O)[C@@H]2CC(=O)NC(=O)N2)cc1)C(=O)N[C@H](Cc1ccc(NC(N)=O)cc1)C(=O)N[C@@H](CC(C)C)C(=O)N[C@@H](CCCCNC(C)C)C(=O)N1CCC[C@H]1C(=O)N[C@H](C)C(N)=O | 3.16 |
| CONC(=O)Nc1ccc(C[C@H](NC(=O)[C@H](CO)NC(=O)[C@@H](CCC(N)=O)NC(=O)[C@@H](Cc2ccc(Cl)cc2)NC(=O)[C@@H](Cc2ccc3ccccc3c2)NC(C)=O)C(=O)N[C@H](Cc2ccc(NC(=O)NOC)cc2)C(=O)N[C@@H](CC(C)C)C(=O)N[C@@H](CCCCNC(C)C)C(=O)N2CCC[C@H]2C(=O)N[C@H](C)C(N)=O)cc1 | 2.98 |
| CONC(=O)NCCOCCOCCOCCOCCOCCOCCC(=O)Nc1ccc(C[C@@H](NC(=O)[C@H](Cc2ccc(NC(=O)NOC)cc2)NC(=O)[C@H](CO)NC(=O)[C@@H](Cc2cccnc2)NC(=O)[C@@H](Cc2ccc(Cl)cc2)NC(=O)[C@@H](Cc2ccc3ccccc3c2)NC(C)=O)C(=O)N[C@@H](CC(C)C)C(=O)N[C@@H](CCCCNC(C)C)C(=O)N2CCC[C@H]2C(=O)N[C@H](C)C(N)=O)cc1 | 1.67 |
| CCCCCCCC(=O)N[C@H](Cc1ccc2ccccc2c1)C(=O)N[C@H](Cc1ccc(Cl)cc1)C(=O)N[C@H](Cc1cccnc1)C(=O)N[C@@H](CO)C(=O)N[C@@H](Cc1ccc(NC(=O)NOC)cc1)C(=O)N[C@H](Cc1ccc(NC(N)=O)cc1)C(=O)N[C@@H](CC(C)C)C(=O)N[C@@H](CCCCNC(C)C)C(=O)N1CCC[C@H]1C(=O)N[C@H](C)C(N)=O | 4.17 |
| CC(=O)N[C@H](Cc1ccc2ccccc2c1)C(=O)N[C@H](Cc1ccc(Cl)cc1)C(=O)N[C@H](Cc1cccnc1)C(=O)N[C@@H](CO)C(=O)N[C@@H](Cc1ccc(NC(=O)[C@@H]2CC(=O)NC(=O)N2)cc1)C(=O)N[C@H](Cc1ccc(NC(=O)NO)cc1)C(=O)N[C@@H](CC(C)C)C(=O)N[C@@H](CCCCNC(C)C)C(=O)N1CCC[C@H]1C(=O)N[C@H](C)C(N)=O | 0.8 |
| CC(=O)N[C@H](Cc1ccc2ccccc2c1)C(=O)N[C@H](Cc1ccc(Cl)cc1)C(=O)N[C@H](CNC(=O)NO)C(=O)N[C@@H](CO)C(=O)N[C@@H](Cc1ccc(NC(=O)[C@@H]2CC(=O)NC(=O)N2)cc1)C(=O)N[C@H](Cc1ccc(NC(N)=O)cc1)C(=O)N[C@@H](CC(C)C)C(=O)N[C@@H](CCCCNC(C)C)C(=O)N1CCC[C@H]1C(=O)N[C@H](C)C(N)=O | 3.46 |
| CC(=O)N[C@H](Cc1ccc2ccccc2c1)C(=O)N[C@H](Cc1ccc(Cl)cc1)C(=O)N[C@H](CCNC(=O)NO)C(=O)N[C@@H](CO)C(=O)N[C@@H](Cc1ccc(NC(=O)[C@@H]2CC(=O)NC(=O)N2)cc1)C(=O)N[C@H](Cc1ccc(NC(N)=O)cc1)C(=O)N[C@@H](CC(C)C)C(=O)N[C@@H](CCCCNC(C)C)C(=O)N1CCC[C@H]1C(=O)N[C@H](C)C(N)=O | 2.68 |
| CONC(=O)Nc1ccc(C[C@H](NC(=O)[C@H](CO)NC(=O)[C@@H](Cc2cccnc2)NC(=O)[C@@H](Cc2ccc(Cl)cc2)NC(=O)[C@@H](Cc2ccc3ccccc3c2)NC(C)=O)C(=O)N[C@H](Cc2ccc(NC(=O)NOC)cc2)C(=O)N[C@@H](CC(C)C)C(=O)N[C@@H](CCCNC(=O)CNC(C)C)C(=O)N2CCC[C@H]2C(=O)N[C@H](C)C(N)=O)cc1 | 1.53 |
| CCOCCOCCNC(=O)Nc1ccc(C[C@@H](NC(=O)[C@H](Cc2ccc(NC(=O)[C@@H]3CC(=O)NC(=O)N3)cc2)NC(=O)[C@H](CO)NC(=O)[C@@H](Cc2cccnc2)NC(=O)[C@@H](Cc2ccc(Cl)cc2)NC(=O)[C@@H](Cc2ccc3ccccc3c2)NC(=O)NCCOCCOCC)C(=O)N[C@@H](CC(C)C)C(=O)N[C@@H](CCCCNC(C)C)C(=O)N2CCC[C@H]2C(=O)N[C@H](C)C(N)=O)cc1 | 4.55 |
| CCOCCOCCNC(=O)Nc1ccc(C[C@H](NC(=O)[C@H](CO)NC(=O)[C@@H](Cc2cccnc2)NC(=O)[C@@H](Cc2ccc(Cl)cc2)NC(=O)[C@@H](Cc2ccc3ccccc3c2)NC(=O)NCCOCCOCC)C(=O)N[C@H](Cc2ccc(NC(=O)NCCOCCOCC)cc2)C(=O)N[C@@H](CC(C)C)C(=O)N[C@@H](CCCCNC(C)C)C(=O)N2CCC[C@H]2C(=O)N[C@H](C)C(N)=O)cc1 | 2.55 |
| CC(=O)N[C@H](Cc1ccc2ccccc2c1)C(=O)N[C@H](Cc1ccc(Cl)cc1)C(=O)N[C@H](Cc1cccnc1)C(=O)N[C@@H](CO)C(=O)N[C@@H](Cc1ccc(NC(=O)NO)cc1)C(=O)N[C@H](Cc1ccc(NC(N)=O)cc1)C(=O)N[C@@H](CC(C)C)C(=O)N[C@@H](CCCCNC(C)C)C(=O)N1CCC[C@H]1C(=O)N[C@H](C)C(N)=O | 0.86 |
| CCOCCOCCNC(=O)Nc1ccc(C[C@@H](NC(=O)[C@H](Cc2ccc(NC(=O)[C@@H]3CC(=O)NC(=O)N3)cc2)NC(=O)[C@H](CO)NC(=O)[C@@H](Cc2cccnc2)NC(=O)[C@@H](Cc2ccc(Cl)cc2)NC(=O)[C@@H](Cc2ccc3ccccc3c2)NC(C)=O)C(=O)N[C@@H](CC(C)C)C(=O)N[C@@H](CCCCNC(C)C)C(=O)N2CCC[C@H]2C(=O)N[C@H](C)C(N)=O)cc1 (Ac-[d2Nal][dPhe(4-Cl)][d3Pal]S[Phe(4-NH2)](Dihydroorotyl(S))[dPhe(4-NH2)]([CO-NHCH2CH2OCH2CH2OEt])L[Lys(iPr)]P[dA]-NH2) | 0.88 |
| CONC(=O)NCC[C@@H](NC(=O)[C@@H](Cc1ccc(Cl)cc1)NC(=O)[C@@H](Cc1ccc2ccccc2c1)NC(C)=O)C(=O)N[C@@H](CO)C(=O)N[C@@H](Cc1ccc(NC(=O)[C@@H]2CC(=O)NC(=O)N2)cc1)C(=O)N[C@H](Cc1ccc(NC(N)=O)cc1)C(=O)N[C@@H](CC(C)C)C(=O)N[C@@H](CCCCNC(C)C)C(=O)N1CCC[C@H]1C(=O)N[C@H](C)C(N)=O | 1.69 |
| CONC(=O)NCCOCCOCCOCCC(=O)Nc1ccc(C[C@H](NC(=O)[C@H](CO)NC(=O)[C@@H](Cc2cccnc2)NC(=O)[C@@H](Cc2ccc(Cl)cc2)NC(=O)[C@@H](Cc2ccc3ccccc3c2)NC(C)=O)C(=O)N[C@H](Cc2ccc(NC(N)=O)cc2)C(=O)N[C@@H](CC(C)C)C(=O)N[C@@H](CCCCNC(C)C)C(=O)N2CCC[C@H]2C(=O)N[C@H](C)C(N)=O)cc1 (Ac-[d2Nal][dPhe(4-Cl)][d3Pal]S[Phe(4-NH2)]([PEG3-Methoxycarbamoyl])[dPhe(4-NHCONH2)]L[Lys(iPr)]P[dA]-NH2) | 1.06 |
| CCCCCCCC(=O)N[C@H](Cc1ccc2ccccc2c1)C(=O)N[C@H](Cc1ccc(Cl)cc1)C(=O)N[C@H](Cc1cccnc1)C(=O)N[C@@H](CO)C(=O)N[C@@H](Cc1ccc(NC(=O)NOC)cc1)C(=O)N[C@H](Cc1ccc(NC(=O)NOC)cc1)C(=O)N[C@@H](CC(C)C)C(=O)N[C@@H](CCCCNC(C)C)C(=O)N1CCC[C@H]1C(=O)N[C@H](C)C(N)=O | 4.99 |

test system: Mast cell (Rattus norvegicus); test: Histamine release in mast cells by ELISA

| SMILES | EC50 [µg/mL] |
| --- | --- |
| CC(=O)N[C@H](Cc1ccc2ccccc2c1)C(=O)N[C@H](Cc1ccc(Cl)cc1)C(=O)N[C@H](Cc1cccnc1)C(=O)N[C@@H](CO)C(=O)N[C@@H](Cc1ccc(NC(=O)NO)cc1)C(=O)N[C@H](Cc1ccc(NC(N)=O)cc1)C(=O)N[C@@H](CC(C)C)C(=O)N[C@@H](CCCCNC(C)C)C(=O)N1CCC[C@H]1C(=O)N[C@H](C)C(N)=O | 118 (≈ 75.9 µM) |
